Read-outs that look alike come from different tables or passages of the source.
Columns and labels:
A3G-mycHis (APOBEC3G) = A3G-mycHis (APOBEC3G) (Homo sapiens, UniProt Q9HC16); assay: Fluorescence-based ssDNA cytosine deaminase assay with purified A3G-mycHis; format: biochemical; conditions: for reproducibility of A3G inhibitory activity (in words): introductory summary of own findings, assay format not stated
Summary of the method: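 Human A3G-mycHis purified by C-terminal His tag from HEK293T cells and diluted in pH 7.4 Tris buffer with Triton and protease inhibitors. Enzyme incubated with 10 pmol 6-FAM/TAMRA ssDNA containing one CCC site. Then UDG treatment for 2 hrs at 37 °C, NaOH cleavage for 30 min, and neutralisation. Fluorescence read at ex 490/em 520 nm. Peptides from 10 mM DMSO stocks; n = 3, mean ± SEM; IC50 from curve fit.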

A3G (APOBEC3G) [1] = assay: PCR and restriction-based ssDNA deamination assay; format: biochemical, human; conditions: 10 nM A3G, 1 nM ssDNA, 37 °C, 30 min, pH 7.0, gel representative of >3 independent experiments
A3G (APOBEC3G) [2] = conditions: biochemical assays, prior studies, ref [14]–[18], cited from earlier work

Sequence of A3G-mycHis (APOBEC3G) (Q9HC16 whole entry): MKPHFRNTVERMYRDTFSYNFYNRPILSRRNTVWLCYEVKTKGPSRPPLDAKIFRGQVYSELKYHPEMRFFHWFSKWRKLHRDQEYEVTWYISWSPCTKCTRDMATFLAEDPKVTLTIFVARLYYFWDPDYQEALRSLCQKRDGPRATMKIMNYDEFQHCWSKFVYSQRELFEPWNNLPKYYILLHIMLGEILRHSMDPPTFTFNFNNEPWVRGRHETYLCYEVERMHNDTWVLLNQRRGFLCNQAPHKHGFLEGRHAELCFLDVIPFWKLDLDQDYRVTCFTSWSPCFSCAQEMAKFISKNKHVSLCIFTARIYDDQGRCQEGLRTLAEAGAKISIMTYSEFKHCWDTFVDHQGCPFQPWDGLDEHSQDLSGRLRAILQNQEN

Row | Substance | reproducibility of A3G inhibitory activity (in words) (A3G-mycHis (APOBEC3G)) | A3G inhibitory effect (in words) (A3G (APOBEC3G) [1]) | published A3G inhibitory activity (in words) (A3G (APOBEC3G) [2]) | published A3G inhibitory activity (in words) (A3G (APOBEC3G) [2]; listed as Vif peptide 25–39) | specificity of A3G inhibition (in words) (A3G-mycHis (APOBEC3G); conclusion from scrambled and reverse peptide comparison) | published A3G inhibitory activity (in words) (A3G (APOBEC3G) [2]; listed as Vif 105–119) | published A3G inhibitory activity (in words) (A3G (APOBEC3G) [2]; listed as Vif peptide 105–119)
1 | H-VKHHMYISGKAKGWF-OH [Vif25–39] | did not find significant A3G inhibitory activity | no inhibitory effect | low micromolar inhibitory activities | sub-micromolar inhibitory activities |  |  | 
2 | H-QLIHLYYFDCFSESA-OH [compound 6044] | reproducible A3G inhibitory activity |  |  |  | non-specific | low micromolar inhibitory activities | sub-micromolar inhibitory activities
